Experimental data taken from ChEMBL document CHEMBL5257020, “Discovery of a 9-mer Cationic Peptide (LTX-315) as a Potential First in Class Oncolytic Peptide” (J Med Chem, 2016).
Where a SMILES comes first, the peptide text is derived from it. [ ]: non-standard residue; d: D form. ξ: configuration not given here. ξAla(9-anthryl) = NC(Cc1c2ccccc2cc2ccccc12)C(=O)O; Dip = N[C@H](C(=O)O)C(c1ccccc1)c1ccccc1; ξBip = NC(Cc1ccc(-c2ccccc2)cc1)C(=O)O; ξDip = NC(C(=O)O)C(c1ccccc1)c1ccccc1; ξ1Nal = NC(Cc1cccc2ccccc12)C(=O)O; ξ2Nal = NC(Cc1ccc2ccccc2c1)C(=O)O; ξOrn = NCCCC(N)C(=O)O; ξDab = NCCC(N)C(=O)O; ξDap = NCC(N)C(=O)O

Key:
[1] = Stability in pooled and cryopreserved human hepatocytes assessed as intrinsic clearance measured per 10^6 cells at 1 uM measured for 90 mins by LC-MS/MS analysis; assay type: ADME, cell-based, Hepatocyte; details: read-out: CLH
Procedure, shortened: (§1)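 Pooled cryopreserved hepatocytes at 0.5 million cells/mL, incubated at about 37 °C with 1 μM initial peptide. Supernatant after centrifugation analysed by LC–MS/MS (MRM) using a D-Trp7,9,10-substance P internal standard. Peak height was referenced to time zero, and t1/2 = −0.693/slope of ln concentration vs time. Clint = 0.693/t1/2 × Vinc per million cells. Testosterone, midazolam and 4-methylumbelliferone were the positive controls. Duplicates; mean of two experiments.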

[2] = Stability in pooled and cryopreserved rat hepatocytes assessed as intrinsic clearance measured per 10^6 cells at 1 uM measured for 90 mins by LC-MS/MS analysis; assay type: ADME, cell-based, Hepatocyte; details: read-out: CLH; procedure, shortened: as §1
[3] = Cytotoxicity against human MRC5 cells assessed as inhibition of cell proliferation incubated for 4 hrs by MTT assay; assay type: toxicity, cell-based
Procedure, shortened: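 MRC-5 human embryonic lung fibroblasts cultured in MEM with 2 mM L-glutamine and 10% FBS, without antibiotics, at 37 °C in humidified 5% CO2. Cultures were tested for mycoplasma. IC50 from three or more independent measurements, given as mean ± SD.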

A20 = assay: Cytotoxicity against mouse A20 lymphoma cells assessed as inhibition of cell proliferation incubated for 4 hrs by MTT assay; assay type: functional, cell-based; details: A20, 4 h
Procedure, shortened: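 Murine A20 cells cultured in RPMI-1640 with 2 mM L-glutamine, 1.5 g/L sodium bicarbonate, 4.5 g/L glucose, 10 mM HEPES, 1.0 mM sodium pyruvate, 0.05 mM 2-mercaptoethanol and 10% FBS, without antibiotics, at 37 °C, 5% CO2. IC50 from three or more independent measurements, given as mean ± SD.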

[4] = Cytotoxicity against mouse AT84 cells assessed as inhibition of cell proliferation incubated for 4 hrs by MTT assay; assay type: functional, cell-based; details: AT84, 4 h
[5] = Stability in pooled and cryopreserved rat hepatocytes assessed as half life at 1 uM measured for 90 mins by LC-MS/MS analysis; assay type: ADME, cell-based, Hepatocyte
Procedure, shortened: (§2)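 Pooled cryopreserved rat or human hepatocytes, 0.5 million cells/mL, ~37 °C, peptide at 1 μM initial. Supernatants analysed by LC–MS/MS with peak height referenced to time zero. t1/2 = −0.693/slope of ln concentration vs time. Duplicate experiments. Testosterone, midazolam and 4-methylumbelliferone served as metabolic-competence controls.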

[6] = Stability in pooled and cryopreserved human hepatocytes assessed as half life at 1 uM measured for 90 mins by LC-MS/MS analysis; assay type: ADME, cell-based, Hepatocyte; procedure, shortened: as §2

Compound | hepatocyte CLint at 1 µM [1] [µL/min/1e6 cells] | hepatocyte CLint at 1 µM [2] [µL/min/1e6 cells] | IC50 at 4 h [3] [µM] | IC50 (A20) [µM] | IC50 [4] [µM] | half-life at 1 µM [5] [min] | half-life at 1 µM [6] [min]
C[C@]12CC[C@H]3[C@@H](CCC4=CC(=O)CC[C@@]43C)[C@@H]1CC[C@@H]2O [TESTOSTERONE] | 333 | 811 | – | – | – | – | –
NCCCC[C@H](NC(=O)[C@H](Cc1c[nH]c2ccccc12)NC(=O)[C@H](Cc1c[nH]c2ccccc12)NC(=O)[C@H](CCCCN)NC(=O)[C@H](CCCCN)NC(=O)[C@H](Cc1c[nH]c2ccccc12)NC(=O)C(NC(=O)[C@H](CCCCN)NC(=O)[C@@H](N)CCCCN)C(c1ccccc1)c1ccccc1)C(N)=O (stereo not given in full) (H-KK[ξDip]WKKWWK-NH2) | – | – | 488 | 51.7 | 36.7 | – | –
NCCCC[C@H](NC(=O)[C@H](Cc1c[nH]c2ccccc12)NC(=O)[C@H](Cc1c[nH]c2ccccc12)NC(=O)[C@H](CCCCN)NC(=O)[C@H](CCCCN)NC(=O)C(Cc1cccc2ccccc12)NC(=O)[C@H](Cc1c[nH]c2ccccc12)NC(=O)[C@H](CCCCN)NC(=O)[C@@H](N)CCCCN)C(N)=O (stereo not given in full) (H-KKW[ξ1Nal]KKWWK-NH2) | – | – | 238 | 24 | 26.3 | – | –
NCCCC[C@H](NC(=O)[C@H](Cc1c[nH]c2ccccc12)NC(=O)[C@H](Cc1c[nH]c2ccccc12)NC(=O)[C@H](CCCCN)NC(=O)[C@H](CCCCN)NC(=O)C(NC(=O)[C@H](Cc1c[nH]c2ccccc12)NC(=O)[C@H](CCCCN)NC(=O)[C@@H](N)CCCCN)C(c1ccccc1)c1ccccc1)C(N)=O (stereo not given in full) (H-KKW[ξDip]KKWWK-NH2) | – | – | 287 | 25.7 | 24.7 | – | –
NCCCC[C@H](NC(=O)C(NC(=O)[C@H](Cc1c[nH]c2ccccc12)NC(=O)[C@H](CCCCN)NC(=O)[C@H](CCCCN)NC(=O)[C@H](Cc1c[nH]c2ccccc12)NC(=O)[C@@H](N)Cc1c[nH]c2ccccc12)C(c1ccccc1)c1ccccc1)C(N)=O (stereo not given in full) (H-WWKKW[ξDip]K-NH2) | – | – | 53.2 | 20.3 | – | – | –
NCC(N)C(=O)NC(CN)C(=O)N[C@@H](Cc1c[nH]c2ccccc12)C(=O)NC(C(=O)NC(CN)C(=O)NC(CN)C(=O)N[C@@H](Cc1c[nH]c2ccccc12)C(=O)N[C@@H](Cc1c[nH]c2ccccc12)C(=O)NC(CN)C(N)=O)C(c1ccccc1)c1ccccc1 (stereo not given in full) (H-[ξDap][ξDap]W[ξDip][ξDap][ξDap]WW[ξDap]-NH2) | – | – | 516 | 67.7 | 154 | – | –
NCCCC[C@H](NC(=O)[C@H](Cc1c[nH]c2ccccc12)NC(=O)[C@H](Cc1c[nH]c2ccccc12)NC(=O)[C@H](CCCCN)NC(=O)[C@H](CCCCN)NC(=O)C(Cc1c2ccccc2cc2ccccc12)NC(=O)[C@H](Cc1c[nH]c2ccccc12)NC(=O)[C@H](CCCCN)NC(=O)[C@@H](N)CCCCN)C(N)=O (stereo not given in full) (H-KKW[ξAla(9-anthryl)]KKWWK-NH2) | – | – | 40 | 9.3 | 11 | – | –
NCCCC[C@H](NC(=O)C(NC(=O)[C@H](Cc1c[nH]c2ccccc12)NC(=O)[C@H](CCCCN)NC(=O)[C@H](CCCCN)NC(=O)[C@H](Cc1c[nH]c2ccccc12)NC(=O)[C@H](Cc1c[nH]c2ccccc12)NC(=O)[C@@H](N)CCCCN)C(c1ccccc1)c1ccccc1)C(N)=O (stereo not given in full) (H-KWWKKW[ξDip]K-NH2) | – | – | 43.9 | 13.5 | – | – | –
NCCCC[C@H](NC(=O)[C@H](Cc1c[nH]c2ccccc12)NC(=O)[C@H](Cc1c[nH]c2ccccc12)NC(=O)[C@H](CCCCN)NC(=O)[C@H](CCCCN)NC(=O)C(Cc1ccc(-c2ccccc2)cc1)NC(=O)[C@H](Cc1c[nH]c2ccccc12)NC(=O)[C@H](CCCCN)NC(=O)[C@@H](N)CCCCN)C(N)=O (stereo not given in full) (H-KKW[ξBip]KKWWK-NH2) | – | – | 174 | 18.7 | 27.3 | – | –
NCCCC[C@H](NC(=O)C(NC(=O)[C@H](Cc1c[nH]c2ccccc12)NC(=O)[C@H](CCCCN)NC(=O)[C@H](CCCCN)NC(=O)C(NC(=O)[C@H](Cc1c[nH]c2ccccc12)NC(=O)[C@H](CCCCN)NC(=O)[C@@H](N)CCCCN)C(c1ccccc1)c1ccccc1)C(c1ccccc1)c1ccccc1)C(N)=O (stereo not given in full) (H-KKW[ξDip]KKW[ξDip]K-NH2) | – | – | 80 | 12 | 15 | – | –
NCCCC[C@H](NC(=O)[C@H](Cc1c[nH]c2ccccc12)NC(=O)[C@H](Cc1c[nH]c2ccccc12)NC(=O)[C@H](CCCCN)NC(=O)[C@H](CCCCN)NC(=O)C(Cc1ccc2ccccc2c1)NC(=O)[C@H](Cc1c[nH]c2ccccc12)NC(=O)[C@H](CCCCN)NC(=O)[C@@H](N)CCCCN)C(N)=O (stereo not given in full) (H-KKW[ξ2Nal]KKWWK-NH2) | – | – | 257 | 26 | 29.3 | – | –
NCCCC(N)C(=O)NC(CCCN)C(=O)N[C@@H](Cc1c[nH]c2ccccc12)C(=O)NC(C(=O)NC(CCCN)C(=O)NC(CCCN)C(=O)N[C@@H](Cc1c[nH]c2ccccc12)C(=O)N[C@@H](Cc1c[nH]c2ccccc12)C(=O)NC(CCCN)C(N)=O)C(c1ccccc1)c1ccccc1 (stereo not given in full) (H-[ξOrn][ξOrn]W[ξDip][ξOrn][ξOrn]WW[ξOrn]-NH2) | – | – | 323 | 21.7 | 23 | – | –
NCCCC[C@H](NC(=O)[C@H](Cc1c[nH]c2ccccc12)NC(=O)[C@H](Cc1c[nH]c2ccccc12)NC(=O)[C@H](CCCCN)NC(=O)[C@H](CCCCN)NC(=O)[C@@H](NC(=O)[C@H](Cc1c[nH]c2ccccc12)NC(=O)[C@H](CCCCN)NC(=O)[C@@H](N)CCCCN)C(c1ccccc1)c1ccccc1)C(N)=O (H-KKW[Dip]KKWWK-NH2) | – | – | > 347 | 134 | 113 | – | –
Cc1ncc2n1-c1ccc(Cl)cc1C(c1ccccc1F)=NC2 [MIDAZOLAM] | < 7 | 51 | – | – | – | 27 | > 200
NCCCC[C@H](NC(=O)[C@H](Cc1c[nH]c2ccccc12)NC(=O)[C@H](Cc1c[nH]c2ccccc12)NC(=O)[C@H](CCCCN)NC(=O)[C@H](CCCCN)NC(=O)[C@H](Cc1c[nH]c2ccccc12)NC(=O)[C@H](Cc1c[nH]c2ccccc12)NC(=O)[C@H](CCCCN)NC(=O)[C@@H](N)CCCCN)C(N)=O (H-KKWWKKWWK-NH2) | – | – | > 357 | 37.3 | 31 | – | –
NCCCC[C@H](NC(=O)[C@H](Cc1c[nH]c2ccccc12)NC(=O)C(NC(=O)[C@H](CCCCN)NC(=O)[C@H](CCCCN)NC(=O)[C@H](Cc1c[nH]c2ccccc12)NC(=O)[C@H](Cc1c[nH]c2ccccc12)NC(=O)[C@H](CCCCN)NC(=O)[C@@H](N)CCCCN)C(c1ccccc1)c1ccccc1)C(N)=O (stereo not given in full) (H-KKWWKK[ξDip]WK-NH2) | – | – | 102 | 12.3 | 25.3 | – | –
NCCCC[C@H](NC(=O)C(NC(=O)[C@H](Cc1c[nH]c2ccccc12)NC(=O)[C@H](CCCCN)NC(=O)[C@H](CCCCN)NC(=O)[C@@H](N)Cc1c[nH]c2ccccc12)C(c1ccccc1)c1ccccc1)C(N)=O (stereo not given in full) (H-WKKW[ξDip]K-NH2) | – | – | 460 | 247 | – | – | –
NCCC(N)C(=O)NC(CCN)C(=O)N[C@@H](Cc1c[nH]c2ccccc12)C(=O)NC(C(=O)NC(CCN)C(=O)NC(CCN)C(=O)N[C@@H](Cc1c[nH]c2ccccc12)C(=O)N[C@@H](Cc1c[nH]c2ccccc12)C(=O)NC(CCN)C(N)=O)C(c1ccccc1)c1ccccc1 (stereo not given in full) (H-[ξDab][ξDab]W[ξDip][ξDab][ξDab]WW[ξDab]-NH2) | – | – | 97.7 | 8.3 | 14.3 | – | –
Cc1cc(=O)oc2cc(O)ccc12 [HYMECROMONE] | 127 | 373 | – | – | – | 4 | 11
